Nine compounds from ChEMBL document CHEMBL1770108, “Design and synthesis of substituted N-(1,3-diphenyl-1H-pyrazol-5-yl)benzamides as positive allosteric modulators of the metabotropic glutamate receptor subtype 5” (Bioorg Med Chem Lett, 2011) can be followed below.

The target in test [1] is T1, Metabotropic glutamate receptor 5 (Rattus norvegicus, UniProt P31424). In words: Antagonist activity at rat mGluR5 expressed in HEK293T cells assessed as inhibition of glutamate-induced calcium flux by calcium fluorescence assay. It is filed as functional, cell-based, HEK-293T. The procedure, abridged: (§1)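 Rat mGluR5-expressing cells loaded with a calcium-sensitive fluorescent dye receive vehicle or test compound. After 2.5 min, an EC20 concentration of glutamate is added, then an EC80 concentration 1 min later. This triple-add protocol allows simultaneous detection of agonist, potentiator and antagonist activity. Intracellular calcium release is read kinetically in every well by an imaging plate reader.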
T1 sequence (P31424 whole entry): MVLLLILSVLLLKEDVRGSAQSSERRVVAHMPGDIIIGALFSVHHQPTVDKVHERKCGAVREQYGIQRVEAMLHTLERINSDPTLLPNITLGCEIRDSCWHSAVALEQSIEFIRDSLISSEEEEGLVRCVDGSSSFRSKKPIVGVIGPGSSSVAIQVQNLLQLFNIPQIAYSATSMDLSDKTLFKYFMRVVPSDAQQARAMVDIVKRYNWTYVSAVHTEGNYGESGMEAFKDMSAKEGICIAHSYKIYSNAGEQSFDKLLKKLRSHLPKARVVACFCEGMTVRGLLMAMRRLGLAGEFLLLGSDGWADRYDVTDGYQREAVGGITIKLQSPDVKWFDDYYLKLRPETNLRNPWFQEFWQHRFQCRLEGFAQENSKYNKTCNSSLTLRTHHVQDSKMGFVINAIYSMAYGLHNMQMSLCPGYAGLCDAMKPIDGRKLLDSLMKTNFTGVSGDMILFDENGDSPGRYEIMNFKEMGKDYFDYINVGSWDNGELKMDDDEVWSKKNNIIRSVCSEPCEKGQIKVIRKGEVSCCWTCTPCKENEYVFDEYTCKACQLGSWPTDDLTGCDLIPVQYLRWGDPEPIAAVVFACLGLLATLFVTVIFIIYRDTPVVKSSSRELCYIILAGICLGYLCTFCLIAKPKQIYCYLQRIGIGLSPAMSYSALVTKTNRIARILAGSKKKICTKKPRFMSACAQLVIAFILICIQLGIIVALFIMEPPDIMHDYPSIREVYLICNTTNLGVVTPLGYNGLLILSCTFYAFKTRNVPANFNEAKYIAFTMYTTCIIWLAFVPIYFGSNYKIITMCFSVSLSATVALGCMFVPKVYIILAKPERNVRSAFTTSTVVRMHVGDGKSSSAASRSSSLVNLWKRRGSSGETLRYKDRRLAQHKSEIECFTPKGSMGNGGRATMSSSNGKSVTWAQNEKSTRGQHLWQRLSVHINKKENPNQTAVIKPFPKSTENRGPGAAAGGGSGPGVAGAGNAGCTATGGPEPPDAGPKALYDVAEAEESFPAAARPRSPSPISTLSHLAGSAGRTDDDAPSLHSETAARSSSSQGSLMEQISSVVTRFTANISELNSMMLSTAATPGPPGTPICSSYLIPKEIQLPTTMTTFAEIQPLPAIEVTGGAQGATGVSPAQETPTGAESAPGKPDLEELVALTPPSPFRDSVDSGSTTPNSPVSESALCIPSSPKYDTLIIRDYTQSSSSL

Test [2] addresses T1, Metabotropic glutamate receptor 5. Briefly: Displacement of [3H]-MPEP from mGluR5 in rat brain. It is filed as tissue-based. The method, boiled down:
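Radioligand displacement binding using [3H]MPEP on rat brain membranes.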

For test [3], the target named is Metabotropic glutamate receptor 5 (Rattus norvegicus) (UniProt P31424). Briefly: Agonist activity at rat mGluR5 expressed in HEK293T cells assessed as increase of glutamate-induced calcium flux by calcium fluorescence assay relative to control. Particulars: HEK-293T. Format: functional, cell-based. The method, boiled down: as §1
Chain of Metabotropic glutamate receptor 5 (Rattus norvegicus) (P31424 21-1203 limits assumed): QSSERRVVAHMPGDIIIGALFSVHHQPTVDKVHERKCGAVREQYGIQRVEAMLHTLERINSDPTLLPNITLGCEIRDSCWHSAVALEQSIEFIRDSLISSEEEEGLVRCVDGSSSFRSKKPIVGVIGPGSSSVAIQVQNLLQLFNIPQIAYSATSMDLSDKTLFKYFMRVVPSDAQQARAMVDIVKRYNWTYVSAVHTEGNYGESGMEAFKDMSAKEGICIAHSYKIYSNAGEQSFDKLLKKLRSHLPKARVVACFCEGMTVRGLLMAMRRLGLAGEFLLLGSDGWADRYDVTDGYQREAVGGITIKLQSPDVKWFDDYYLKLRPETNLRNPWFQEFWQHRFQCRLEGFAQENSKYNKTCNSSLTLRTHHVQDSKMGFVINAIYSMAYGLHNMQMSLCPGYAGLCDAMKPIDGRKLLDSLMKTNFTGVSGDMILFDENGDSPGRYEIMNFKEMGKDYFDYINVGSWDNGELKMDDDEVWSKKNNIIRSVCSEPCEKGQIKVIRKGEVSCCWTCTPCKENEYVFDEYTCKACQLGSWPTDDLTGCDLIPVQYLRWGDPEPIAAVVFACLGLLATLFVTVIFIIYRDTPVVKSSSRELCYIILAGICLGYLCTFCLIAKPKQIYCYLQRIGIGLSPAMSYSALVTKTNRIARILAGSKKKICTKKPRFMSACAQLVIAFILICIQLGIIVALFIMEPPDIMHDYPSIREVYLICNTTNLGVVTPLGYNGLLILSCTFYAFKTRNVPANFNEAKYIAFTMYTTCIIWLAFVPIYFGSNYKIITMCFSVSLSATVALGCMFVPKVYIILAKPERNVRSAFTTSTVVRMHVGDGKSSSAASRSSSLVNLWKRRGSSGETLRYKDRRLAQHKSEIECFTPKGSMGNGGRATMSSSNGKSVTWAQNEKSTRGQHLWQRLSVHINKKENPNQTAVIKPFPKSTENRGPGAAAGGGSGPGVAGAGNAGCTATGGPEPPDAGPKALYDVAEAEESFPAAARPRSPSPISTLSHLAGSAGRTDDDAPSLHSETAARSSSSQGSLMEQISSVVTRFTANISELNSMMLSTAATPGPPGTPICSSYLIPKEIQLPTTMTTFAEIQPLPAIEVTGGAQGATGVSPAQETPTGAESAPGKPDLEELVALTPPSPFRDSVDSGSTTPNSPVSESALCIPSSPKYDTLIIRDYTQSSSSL
(In general: Calcium flux is commonly read through the fluorescence of an indicator in the cells.)

Test [4] has as its target T1, Metabotropic glutamate receptor 5. Briefly: Agonist activity at rat mGluR5 expressed in HEK293T cells assessed as effect on glutamate-induced calcium flux by calcium fluorescence assay. Format: functional, cell-based, HEK-293T. The procedure, abridged:
as §1

The structures appear in SMILES notation.

As a reminder, the IC50 is the point on the concentration scale where inhibition reaches its midpoint. As a reminder, the Ki is a dissociation constant, usually derived from enzyme kinetics or from competition with a known ligand. Read a low Ki as a stronger hold on the target. What is called EC50 is the concentration giving half of the maximal effect.

Turning to `CCCCc1cccc(NC(=O)c2cc(F)cc(C#N)c2)n1`, in test [1], the IC50 was 1550 nM. This compound registered a Ki in test [2] of 1050 nM.
With `N#Cc1cc(C(=O)Nc2cc(-c3ccccc3)nn2-c2ccccc2Cl)ccc1-c1ccccc1`, in test [3], the Activity came out at 61.8%. The affinity in test [2] corresponds to a Ki of 37 nM. For the same compound, the EC50 in test [4] was found to be 4140 nM.
Turning to `CCc1cccc(NC(=O)c2cc(F)cc(C#N)c2)n1`, in test [1], the IC50 is 169 nM. The compound also returned a Ki in test [2] of 762 nM.
Take `CCCc1cccc(NC(=O)c2cc(F)cc(C#N)c2)n1`: the IC50 in test [1] was determined as 165 nM. For the same compound, in test [2], affinity was put at a Ki of 325 nM.
In the case of `O=C(Nc1cc(-c2ccccc2)nn1-c1ccccc1Cl)c1cc(-c2cc(F)cc(F)c2)ccn1`, the Activity in test [3] was 67.6%. The same compound had a Ki in test [2] of 344 nM. For the same compound, the EC50 in test [4] amounted to 646 nM.
The compound `N#Cc1cc(C(=O)Nc2cc(-c3ccccc3)nn2-c2ccccc2Cl)ccc1-c1cccc(F)c1` gave a Ki in test [2] of 2060 nM. Moreover, the concentration giving a half-maximal response (EC50) in test [4] was greater than 30000 nM.
Consider `N#Cc1cc(C(=O)Nc2cc(-c3ccccc3)nn2-c2ccccc2Cl)ccc1-c1cccc2ccccc12`, for which the Activity in test [3] came out at 50.2%. Moreover, the inhibition constant Ki in test [2] was greater than 10000 nM. In addition, the EC50 in test [4] worked out at 2170 nM.
On to `Cc1ccc(NC(=O)c2cc(F)cc(C#N)c2)nc1`, for which the IC50 in test [1] was 4170 nM. This compound had a Ki in test [2] of 2830 nM.
Regarding `N#Cc1cc(C(=O)Nc2cc(-c3ccccc3)nn2-c2ccccc2Cl)ccc1-c1ccc(F)cc1`, the Activity in test [3] was determined as 68%. Further, the Ki in test [2] was 23 nM. For the same compound, the EC50 in test [4] was found to be 2430 nM.
